Screens as filed in PubChem BioAssay.
The list is not random: actives were taken first. Their share in the collection is about 3.7%.
rCAG RNA binder: r(CAG) repeat RNA binding; 1.3% of 370,000 active; TO-PRO-1 dye displacement fluorescence; AID 651821; inhibition, % at 3 µM;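 active means inhibition above the plate cutoff, the mean of all test compounds on that plate plus 3 SD, cut at about 35% in these data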;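 further: 0% = DMSO alone and 100% = 100 µM mitoxantrone as full dye displacement; higher means more dye released from RNA so lower well fluorescence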
TAAR1 agonist: human TAAR1 agonism. 0.99% of 360,000 active. Q96RJ0. CHO RD-HGA16 TAAR1, Fluo-8 calcium fluorescence; vehicle wells 0%, saturating PEA agonist 100%. AID 624467. activation, % at 3 µM;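 active means activation above the mean activation of all test compounds in the run plus 3 SD, cut at about 38% in these data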
Target sequence (Q96RJ0 whole entry, looked up): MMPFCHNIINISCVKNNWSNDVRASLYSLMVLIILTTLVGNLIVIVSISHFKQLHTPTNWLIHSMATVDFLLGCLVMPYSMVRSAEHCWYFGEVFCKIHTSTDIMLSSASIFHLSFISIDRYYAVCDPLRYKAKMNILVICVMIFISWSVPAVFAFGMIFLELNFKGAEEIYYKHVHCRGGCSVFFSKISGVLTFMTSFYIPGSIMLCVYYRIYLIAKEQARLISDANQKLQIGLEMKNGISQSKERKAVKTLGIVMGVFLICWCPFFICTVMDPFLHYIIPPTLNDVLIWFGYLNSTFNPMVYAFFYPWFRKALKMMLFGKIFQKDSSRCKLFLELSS
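System: CHO-derived RD-HGA16 cells with stable Gα16 and human TAAR1 / Times: 17-24 h plating, Fluo-8 75 min 37 °C, 30 min RT / Technique: calcium-sensitive Fluo-8 signal, excitation 470-495, emission 515-575 nm / Measure: % activation relative to PEA EC100 response / Benchmarks: DMSO and PEA EC100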
HCV core dimer: blocks dimerization of HCV core protein; TR-FRET GST/Flag-core106 dimerization, 1536-well; inhibition, % at 5 µM; 0.33% of 300,000 active;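 active means inhibition above the mean of all tested compounds plus 3 SD, set per screening campaign, cut at about 45% in these data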
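Assay system: Tagged HCV core106 pair (GST and Flag) | Buffer or medium: KF-containing HEPES buffer, pH 7.45, DTT, CHAPS, BSA | Also added: Eu donor and XL665 acceptor anti-tag antibodies | Dosing: One concentration, 5 µM, in 0.5% DMSO | Timing: 4 h at 22.5 °C | Technique: TR-FRET 671 and 617 nm emission | Repeats: Singlicate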
TAAR1 antag: human TAAR1 antagonism | CHO RD-HGA16 TAAR1, Fluo-8 calcium fluorescence, antagonist | AID 624466 | inhibition, % at 3 µM | Q96RJ0 | 1.5% of 360,000 active;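 active means inhibition above a per-plate cutoff, the mean inhibition of test compounds on that plate plus 3 SD, cut at about 49% in these data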;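 further: 0% = DMSO plus EC80 beta-PEA response and 100% = DMSO alone without agonist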
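Test system: CHO RD-HGA16 cells bearing hTAAR1 | Reagent: β-PEA, EC80 | Compound dosing: 3 µM, single point | Schedule: Dye loading 75 min at 37 °C, then 30 min room temperature | Signal: Calcium fluorescence with Fluo-8 | Evaluation: Percent inhibition of PEA-evoked calcium signal, max/basal emission ratio | Control set: DMSO-only wells and EC80 β-PEA-stimulated wells | Repeats: Singlicate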
NS3 helicase inh: HCV NS3 helicase inhibition. NS3 helicase DNA unwinding, Cy5 molecular beacon fluorescence. inhibition, % at 10.9 µM. 0.56% of 290,000 active;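 active means inhibition above the mean of all tested compounds plus 3 SD, set per campaign, cut at about 35% in these data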;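 further: 0% = DMSO wells and 100% = thioflavine S control wells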
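System: NS3 helicase fragment of HCV / Schedule: 1 h at 25 °C / Control set: DMSO alone as 0% and 110 µM thioflavine S as 100% / Reagent: Cy5/quencher beacon DNA duplex and ATP to start / Technique: Cy5 fluorescence / Replication: singlicate / Evaluation: % inhibition of end-to-start signal ratio versus controls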
TAAR1 ag conf: human TAAR1 agonism, confirmed. activation, % at 3 µM. AID 651783. shares compounds with TAAR1 agonist. 82% of 2,400 active. CHO RD-HGA16 TAAR1, Fluo-8 calcium fluorescence; scaled: DMSO 0%, maximal phenethylamine 100%;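 active means activation above a cutoff set at the run's mean compound activation plus 3 SD, cut at about 39% in these data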
Ga16 nonsel ag: nonselective agonism, TAAR1 counter-screen; shares compounds with TAAR1 agonist; CHO-Ga16 parental, Fluo-8 calcium fluorescence; normalized to maximal ATP response, DMSO zero; activation, % at 3 µM; 50% of 2,400 active;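 active means activation above the run cutoff, the mean activation over all tested wells plus 3 SD, cut at about 12% in these data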;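 further: 0% = DMSO wells and 100% = maximal ATP response on the peak over basal ratio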
TAAR1 desens: TAAR1 response desensitization, agonist counter-screen. inhibition, % at 3 µM. shares compounds with TAAR1 agonist. CHO RD-HGA16 hTAAR1, Fluo-8 calcium, beta-PEA response inhibition. 46% of 2,400 active;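 active means inhibition above the run cutoff, the mean inhibition of all test compounds plus 3 SD, cut at about 49% in these data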;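 further: beta-PEA stimulus applied at its EC80; loss of beta-PEA calcium signal after compound pretreatment read as receptor desensitization; 0% = DMSO with beta-PEA at EC80 and 100% = DMSO alone without agonist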
Ga16 nonsel ant: counter-screen for TAAR1 agonists: nonselective Ga16 antagonists; shares compounds with TAAR1 agonist; CHO-Ga16 ATP-induced calcium, Fluo-8 fluorescence; inhibition, % at 3 µM; 39% of 2,400 active;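 active means inhibition above the plate's mean compound inhibition plus 3 SD, computed per plate, cut at about 22% in these data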;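 further: 0% = EC80 ATP with DMSO and 100% = DMSO wells without ATP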
Starred values were filed as active, the others as inactive; / = no result given.

SMILES	rCAG RNA binder	TAAR1 agonist	HCV core dimer	TAAR1 antag	NS3 helicase inh	TAAR1 ag conf	Ga16 nonsel ag	TAAR1 desens	Ga16 nonsel ant
Cc1c(Cl)ccc2c1NC(=O)[C@]21N[C@@H](Cc2ccccc2)[C@H]2C(=O)N(c3ccc(F)cc3)C(=O)[C@H]21	7	92*	15	36	-16	103*	42*	75*	38*
Nc1nc(SCC(=O)N2CCc3ccccc3C2)[nH]c(=O)c1-c1ccccc1	1	92*	2	90*	5	107*	22*	95*	-4
CN(C)S(=O)(=O)c1ccc(C(=O)NCC(=O)N/N=C/c2ccccc2)cc1	2	/	6	/	1	/	1	/	5
Clc1cccc(CSc2ncnc3sc4c(c23)CCCC4)c1	3	/	/	/	/	/	/	/	/
COc1ccc(N2CC(C(=O)N[C@@H](C)C(=O)NCCc3ccccc3)CC2=O)cc1 (stereo partly drawn)	-3	62*	0	-33	-7	48*	-1	5	0
CC(C)C(=O)Nc1cccc(C(=O)Nc2ccccc2C(=O)O)c1	8	5	0	4	-6	/	/	/	/
O=C(CC1C(=O)NCCN1Cc1ccccn1)NCCc1ccccc1F (stereo not drawn)	3	78*	0	41	-43	97*	8	72*	-3
OC(CNCCc1ccccc1)COc1ccc(OCC(O)CNCCc2ccccc2)cc1 (stereo not drawn)	2	13	-3	0	-46	/	/	/	/
C=CCn1c(SCC(=O)NCCc2ccccc2)nnc1C(C)NC(=O)c1cccs1 (stereo not drawn)	-6	49*	-3	-9	-3	66*	1	16	11
C=CC[C@@H](CC(=O)N[C@@H](CO)Cc1ccccc1)C(=O)N[C@H](COC(=O)[C@@H](CC=C)Cc1ccc(F)cc1)Cc1ccccc1	0	1	/	8	/	/	/	/	/
O=C(Nc1cccnc1)c1ccc(N2CCCC2)c([N+](=O)[O-])c1	-1	7	2	-7	1	/	/	/	/
CC(C)=C1C2CCC1C(C(=O)Nc1cc(C)cc(C)c1)C2C(=O)O (stereo not drawn)	-2	5	1	16	-11	/	/	/	/
CCCNC(=O)Cn1sc2nc(C)cc(C)c2c1=O	-1	52*	2	-13	-3	37	21*	24	18
CCOC(=O)c1ccc(NS(=O)(=O)c2ccc(SC)cc2)cc1	13	46*	1	14	-5	40*	19*	36	26*
C=CCN1[C@H](Cc2ccccc2)COc2cccc(N3CCSCC3)c2S1(=O)=O	2	/	/	/	/	/	/	/	/
COc1ccc(CN2C(=O)N3Cc4ccccc4C3CS2(=O)=O)cc1 (stereo not drawn)	4	/	/	/	/	/	/	/	/
COC(=O)[C@]12C[C@H](CC(=O)N3CCC(c4ccccc4)CC3)C(=O)N(Cc3cccc4ccccc34)C1=C[C@H](C1CCCC1)O[C@@H]2C	10	/	/	/	/	/	/	/	/
CCOC(=O)C1CCCN(C(=O)c2ccc(CS(=O)(=O)c3ccc(C)cc3)o2)C1 (stereo not drawn)	/	/	11	/	21	/	/	/	/
COc1ccc(C(=O)Cn2c(NCCCO)nc3ccccc32)cc1	2	5	/	-8	/	/	/	/	/
NC(=Nc1ccccc1)Nc1ccccc1	1	87*	8	79*	-6	118*	83*	94*	67*
Cc1cc(NC(=O)Nc2cccc(F)c2)n(-c2ccccc2)n1	6	/	/	/	/	/	/	/	/
CCCC(=O)N1CCC[C@]2(CC[C@@H](CCC#N)O2)C1	1	/	/	/	/	/	/	/	/
O[C@H](COc1cccc(Br)c1)CN1CCC(C(O)(c2ccccc2)c2ccccc2)CC1	1	/	/	/	/	/	/	/	/
Cn1ccnc1C1CCCCN1C(=O)c1cc(COc2ccc(F)cc2F)on1 (stereo not drawn)	1	56*	-4	-17	1	8	3	13	8
CN(c1ccc(NC(=O)CCc2cn(Cc3ccc(Br)cc3)c3ccccc23)cc1)c1ccccn1	15	3	/	5	/	/	/	/	/
SMILES	rCAG RNA binder	TAAR1 agonist	HCV core dimer	TAAR1 antag	NS3 helicase inh	TAAR1 ag conf	Ga16 nonsel ag	TAAR1 desens	Ga16 nonsel ant
CCOC(=O)Cn1c(=N)n(CCOc2ccc3ccccc3c2)c2ccccc21	16	58*	-5	11	-28	57*	26*	51*	41*
COc1ccc(C(=O)OCCCN(C)C2CN(Cc3cn(Cc4ccc([N+](=O)[O-])cc4)nn3)S(=O)(=O)C2)cc1OC (stereo not drawn)	8	/	/	/	/	/	/	/	/
O=C1CC(c2ccccc2)CC(O)=C1C=NCCc1ccccc1 (stereo not drawn)	-6	67*	-2	28	-8	72*	6	44	16
COc1ccc(S(=O)(=O)N2CCCc3nc(-c4ccccc4)ccc32)cc1	3	2	/	-4	/	/	/	/	/
O=C(Cc1nnc(NC(=O)Nc2ccccc2)s1)NCc1ccccc1	25	60*	2	39	7	80*	2	64*	10
CCOc1ccc(-c2c(C(=O)N/N=C/c3ccc(C)cc3)nnn2-c2nonc2N)cc1	6	122*	10	34	1	118*	73*	76*	48*
O=C(NCCCl)c1ccc(OCc2ccccc2)cc1Cl	15	48*	-4	-3	-57	68*	17*	56*	19
CC(=NNC(=O)CSc1nnc(-c2ccccc2)n1-c1ccccc1)c1ccc2ccccc2c1	12	/	/	/	/	/	/	/	/
Cc1cc(Nc2ccc(Cl)cc2)nc(N)n1	-2	53*	3	16	-3	61*	1	37	6
CN1CCN(c2cc(N3CCN(C(=O)c4ccco4)CC3)c3c4c(onc24)-c2ccccc2C3=O)CC1	/	/	-28	/	-19	/	/	/	/
Cc1cc(N2CCCC2)c(F)cc1/C=C\[N+](=O)[O-]	-2	193*	/	81*	1	61*	68*	60*	70*
N#C/C(=C\c1ccc(N2CCOCC2)o1)C(=O)Nc1ccc(O)cc1	-88	58*	-40	31	4	21	19*	22	28*
Cc1ccccc1NC(=O)C1CCCN1S(=O)(=O)c1cccnc1 (stereo not drawn)	2	/	/	/	/	/	/	/	/
